# Assay outcomes as filed in PubChem.
# An excerpt weighted towards active compounds, which were near 4.6% of everything screened.
# GPR7 antagonist: human neuropeptides B/W receptor 1 antagonism | GPR7-expressing cells, fluorescence antagonist assay | inhibition, % at 4.4 µM | 290,000 compounds, 1.1% hits; in the data active means inhibition above about 16%, passing the limit was not always enough;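 further: cells stimulated with the agonist NPW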
# Target sequence (P48145 whole entry, looked up): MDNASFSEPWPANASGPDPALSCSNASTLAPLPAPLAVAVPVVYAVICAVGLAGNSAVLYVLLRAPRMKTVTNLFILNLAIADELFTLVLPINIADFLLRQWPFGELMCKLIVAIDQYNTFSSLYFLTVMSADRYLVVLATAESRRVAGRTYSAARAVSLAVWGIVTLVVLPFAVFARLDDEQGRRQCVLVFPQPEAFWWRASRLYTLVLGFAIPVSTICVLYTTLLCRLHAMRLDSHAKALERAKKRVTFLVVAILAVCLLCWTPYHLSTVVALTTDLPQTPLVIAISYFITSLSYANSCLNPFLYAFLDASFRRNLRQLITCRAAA
# TAAR1 agonist: human TAAR1 agonism | activation, % at 3 µM | 360,000 compounds, 0.99% hits | CHO RD-HGA16 TAAR1, Fluo-8 calcium fluorescence; vehicle wells 0%, saturating PEA agonist 100%;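 active means activation above the mean activation of all test compounds in the run plus 3 SD, cut at about 38% in these data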
# Target sequence (Q96RJ0 whole entry, looked up): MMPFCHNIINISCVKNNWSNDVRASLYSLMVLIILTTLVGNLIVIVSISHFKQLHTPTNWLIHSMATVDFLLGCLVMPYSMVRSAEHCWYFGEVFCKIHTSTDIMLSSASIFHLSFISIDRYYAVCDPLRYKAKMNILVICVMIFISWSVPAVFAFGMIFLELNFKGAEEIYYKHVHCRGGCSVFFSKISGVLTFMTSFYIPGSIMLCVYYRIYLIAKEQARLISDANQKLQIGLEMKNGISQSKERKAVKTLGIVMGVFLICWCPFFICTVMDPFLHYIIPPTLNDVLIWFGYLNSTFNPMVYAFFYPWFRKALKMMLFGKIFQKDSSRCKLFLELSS
#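 System: CHO RD-HGA16 cells carrying human TAAR1 plus Gα16; Incubation: 17-24 h seeding, 75 min 37 °C dye, 30 min RT; Measured by: Fluo-8 fluorescence, 5 s baseline then 140 s kinetic read; Control set: DMSO and PEA EC100; Replication: single well for each compound.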
# OX1R antag-1: blocks the human orexin 1 receptor; 330,000 compounds, 0.43% hits; CHO/OX1R cells, Fluo-8 calcium fluorescence, orexin A; inhibition, % at 5 µM; O43613;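 active means inhibition above its plate's threshold, mean inhibition of all tested compounds on the plate plus 3 SD, cut at about 37% in these data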
# TAAR1 antagonist: antagonists of human TAAR1 | AID 624466 | CHO RD-HGA16 TAAR1, Fluo-8 calcium fluorescence, antagonist | Q96RJ0 | 360,000 compounds, 1.5% hits | inhibition, % at 3 µM;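 active means inhibition above a per-plate cutoff, the mean inhibition of test compounds on that plate plus 3 SD, cut at about 49% in these data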
#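 Test system – hTAAR1-expressing CHO RD-HGA16 cells, Gα16-coupled · Reagent – β-PEA at EC80 concentration, post-compound challenge · Compound dosing – 3 µM, single point · Timing – 140 s kinetic read after compound, 140 s after agonist · Detection – Fluo-8 intracellular calcium dye fluorescence, real-time kinetic reads · Control set – DMSO and EC80 PEA controls · Repeats – n of 1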
# OX1R antag-2: OX1R (human) antagonism; OX1R-expressing cells, FRET antagonist read-out; inhibition, % at 6.6 µM; 330,000 compounds, 1.8% hits; in the data active means inhibition mostly above about 38%, no sharp cut-off; inactive means mostly below about 40%
# CHO parental Ca: counter-screen for OX1R antagonists: effect in parental CHO cells. parental CHO-K1, ATP-induced calcium, Fluo-8 fluorescence. inhibition, % at 5.6 µM. 330,000 compounds, 0.63% hits;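 active means inhibition above that plate's mean sample inhibition plus 3 SD, cut at about 26% in these data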
#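 Material: Parental CHO cells | Reagent: ATP | Compound dosing: Single nominal dose of 5.6 µM per compound | Detection: Intracellular calcium via Fluo-8 no-wash fluorescent dye | Read-out: % inhibition of ATP-induced calcium mobilization | Benchmarks: Low control ATP plus DMSO, high control DMSO only | Replicates: Singlicate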
# Hits are given with their value; i = inactive; nt = not tested or not shown.
SMILES,GPR7 antagonist,TAAR1 agonist,OX1R antag-1,TAAR1 antagonist,OX1R antag-2,CHO parental Ca
COc1ccc(CN2C(=O)c3ccccc3C2c2nnnn2C(C)C)cc1OC (stereo unspecified),nt,i,nt,i,nt,nt
Cc1ccc(S(=O)(=O)NCCNc2ccc([N+](=O)[O-])cc2)cc1,i,i,i,i,i,i
COc1ccc(NC(=O)N(C)C[C@H]2Oc3c(NC(=O)Nc4ccccc4)cccc3C(=O)N([C@H](C)CO)C[C@@H]2C)cc1,nt,i,i,i,i,i
COc1ccc2oc(C(=O)OCC(=O)N3CC(C)CC(C)C3)c(C)c2c1 (stereo unspecified),nt,i,i,i,i,i
Cc1c(C(=O)N(C)Cc2ccc(F)cc2)sc(=O)n1Cc1ccc(Cl)c(Cl)c1,nt,i,nt,i,nt,nt
CC(=O)N=C1SC2CS(=O)(=O)CC2N1c1cccc(Cl)c1Cl (stereo unspecified),i,i,i,i,i,i
CN(C)C1=NC[C@H](Cc2ccccc2)N1CCCC1CCCCC1,nt,48,i,i,i,i
CN(c1ccccc1)S(=O)(=O)c1ccc(Cl)c(C(=O)OCC(=O)c2c(N)n(C)c(=O)n(C)c2=O)c1,nt,i,nt,61.3,nt,nt
N#CC(C#N)=C(Nc1ccc(F)cc1)SCc1cccc(Br)c1,i,i,i,i,i,70.2
N#CCC(=O)N/N=C/c1cc(-c2ccccc2)n(-c2ccc(Cl)cc2)c1-c1ccccc1,i,i,i,i,103.6,i
COc1ccc(-c2cc(=Nc3c(C)n(C)n(-c4ccccc4)c3=O)c3ccccc3o2)cc1,i,i,i,i,54.9,i
Cc1ccc2nc3ccc(N4CCCC4)nn3c(=O)c2c1,i,i,i,i,78,i
O=C1CCCN2N=C(SCC(=O)Nc3ccc(Cl)cc3)SC2=N1,i,39,i,i,i,i
CN(Cc1ccccc1)C(=O)[C@@H]1CCCN1C(=O)[C@@H]1CCCN1C(=O)c1cccc2ccccc12,nt,i,nt,i,nt,nt
COC(=O)[C@]12C[C@H](CC(=O)N3CCN(C(=O)C4CC4)CC3)C(=O)N(Cc3ccccc3)C1=C[C@H](C(C)(C)C)O[C@@H]2C,nt,i,nt,i,nt,nt
O=C(NCc1ccccn1)c1cc(-c2ccc(-c3ccccc3)cc2)nc2ccccc12,i,i,i,51.1,i,i
Cc1ccc2cccc(CC(=O)NN)c2c1,nt,i,nt,i,nt,nt
O=C(NCCCc1ccccc1)c1ccccc1,i,i,i,i,i,i
CC(Cc1ccc(O)c(O)c1)C(C)Cc1ccc(O)c(O)c1 (stereo unspecified),nt,nt,i,nt,i,34
COc1cccc(-c2c(C(=O)N/N=C/c3cccs3)nnn2-c2nonc2N)c1,i,nt,i,nt,i,i
Cc1cc(C(=O)CSc2ccccc2)cc(C)c1O,i,i,i,i,i,i
Cc1csc2c(N3CCN(C(=O)c4ccc(C(C)(C)C)cc4)CC3)ncnc12,i,i,i,i,i,37
COc1ccc(F)cc1C(=O)C1CCCN(Cc2cccn2-c2ccccn2)C1 (stereo unspecified),19,i,i,i,i,i
COc1ccc(-c2oc3c(OC)c(OC)c(OC)c(O)c3c(=O)c2OC)cc1OC,i,i,i,i,i,i
Cc1cc(/C=N\NC(=O)COc2cccc3cccnc23)c(C)n1-c1ccccc1,i,i,i,i,i,i
SMILES,GPR7 antagonist,TAAR1 agonist,OX1R antag-1,TAAR1 antagonist,OX1R antag-2,CHO parental Ca
N#CCCn1cc(/C=N/O)c(-c2ccccc2)n1,i,i,i,i,i,i
O=C(Nc1cc([N+](=O)[O-])ccc1N1CCCC1)c1ccco1,i,i,i,i,64.9,i
C[C@@H]1CN([C@H](C)CO)C(=O)c2cc(NS(=O)(=O)c3ccccc3)ccc2O[C@@H](C)CCCCO[C@@H]1CN(C)Cc1ccc(Cl)c(Cl)c1,nt,i,nt,i,nt,nt
CSCCC(NC(=O)COc1ccccc1)C(=O)N(C)CC(=O)Nc1ccc(Cl)cc1 (stereo unspecified),nt,i,i,i,i,i
CCOc1ccc(N=Cc2ccc3ccccc3c2)cc1,i,i,i,i,i,i
CC(C)CC(=O)N=Nc1c(O)[nH]c2ccccc12,i,i,i,i,53,i
Cc1ccc(N(CC(=O)Nc2ccccc2C(=O)NCc2ccco2)S(=O)(=O)c2ccccc2)cc1C,i,i,i,i,i,i
COc1ccc(S(=O)(=O)N(CC(=O)NCCSc2ccccn2)c2ccccc2)cc1,i,i,i,i,i,i
c1ccc(COn2nnc3ccccc32)c(COn2nnc3ccccc32)c1,i,i,i,55,i,i
Cc1cccc(NC(=O)c2ccc([N+](=O)[O-])s2)n1,i,i,i,i,36.4,i
CN1CCCC(C)(C(=O)Nc2ccc3scnc3c2)C1 (stereo unspecified),nt,i,nt,i,nt,nt
CCCCCCCC(=O)N/N=C/c1ccc([N+](=O)[O-])o1,i,i,i,i,i,i
COc1ccc(C(=O)c2[nH]c(N)c(C(=O)c3c[nH]c4ccccc34)c2-c2ccc(OC)cc2)cc1,nt,i,nt,i,nt,nt
Cc1cc(=O)oc2c3c(cc(OCC(=O)NCc4ccncc4)c12)OC(C)(C)CC3,i,i,i,i,i,i
COc1ccc(C2=NOC(Cn3nc(C(=O)NCc4ccc(C)cc4)cc3-c3ccccc3)C2)cc1 (stereo unspecified),nt,i,i,58,i,i
COC(=O)c1cc([N+](=O)[O-])c(C)c(C)n1,nt,i,nt,i,nt,nt
COc1ccccc1C(=O)NC(=S)Nc1cccnc1Cl,i,i,i,i,47,i
CCOc1ccc(N2C(=O)c3ccc(C(=O)OCc4c(C)noc4C)cc3C2=O)cc1,i,i,i,i,i,i
O=C1CN(S(=O)(=O)c2ccc(Cl)cc2)CC(=O)N1CCc1ccccc1,i,i,i,56,i,i
O=C(N/N=C/c1ccccn1)c1sc2ccccc2c1Cl,19,i,i,i,64,i
CC(C)Cn1c(N)c(C(=O)COC(=O)CCc2nc3ccccc3s2)c(=O)n(C)c1=O,i,i,i,i,i,34
CCOC(=O)C1CCCN(C(=O)c2cnn3c(C(F)F)cc(-c4ccc(C)cc4)nc23)C1 (stereo unspecified),19,i,i,i,i,i
N#CC1(NC(=O)CN2C(=O)c3ccc([N+](=O)[O-])cc3C2=O)CCCCC1,nt,i,i,i,52.7,i
